In brackets after ≈: the same amount, converted by molar mass.
Test: Thermodynamic solubility of the compound in phosphate buffer at pH 7.2 to 7.4 at 1 mg after 48 hrs by shake flask method
Assay type: physicochemical
Settings: read-out: Therm_solubility
Procedure, shortened: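 Shake-flask method: 1 mg of solid ground in an agate mortar, taken up in 1.0 mL of a 1:1 mixture of phosphate buffer (pH 7.2–7.4) and EtOH, shaken 48 h at 25 °C. An aliquot was filtered (0.45 µm), the filtrate diluted in CH₃CN and analysed by HPLC-UV at 254 nm. Concentration was calculated from a prior calibration curve and corrected for dilution.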

| SMILES | solubility thermodynamic at 48 h [mg/mL] |
| --- | --- |
| CCCOc1ccc(C[C@@H](Cc2ccccc2)C(=O)O)cc1CNC(=O)c1ccc(N2CC(C)(C)CC(C)(C)C2)cc1 | < 0.01 |
| CCCOc1ccc(C[C@@H](Cc2ccccc2)C(=O)O)cc1CNC(=O)c1ccc(N2C3CCCC2CCC3)cc1 | < 0.01 |
| CCCOc1ccc(C[C@@H](Cc2ccccc2)C(=O)O)cc1CNC(=O)c1ccc(N2C3CCCC2CC3)cc1 | 0.01 (≈ 18.5 µM) |
| CCCOc1ccc(C[C@@H](Cc2ccccc2)C(=O)O)cc1CNC(=O)c1ccc(N2C3CC4CC(C3)CC2C4)cc1 | < 0.01 |
| CCCOc1ccc(C[C@@H](Cc2ccccc2)C(=O)O)cc1CNC(=O)c1ccc(N2CC3CCC(C3)C2)cc1 | 0.01 (≈ 18.5 µM) |
| CCCOc1ccc(C[C@@H](Cc2ccccc2)C(=O)O)cc1CNC(=O)c1ccc(N2CCC(C)(C)CC2)cc1 | < 0.01 |
| CCCOc1ccc(C[C@@H](Cc2ccccc2)C(=O)O)cc1CNC(=O)c1ccc(C23CC4CC(CC(C4)C2)C3)cc1 | < 0.001 |

Second part, the compound after the results:

| solubility thermodynamic at 48 h [mg/mL] | SMILES |
| --- | --- |
| 0.01 (≈ 19.4 µM) | CCCOc1ccc(C[C@@H](Cc2ccccc2)C(=O)O)cc1CNC(=O)c1ccc(N2CCCCC2)cc1 |
| < 0.01 | CCCOc1ccc(C[C@@H](Cc2ccccc2)C(=O)O)cc1CNC(=O)c1ccc(N2CCCCCCC2)cc1 |
| < 0.01 | CCCOc1ccc(C[C@@H](Cc2ccccc2)C(=O)O)cc1CNC(=O)c1ccc(N2CCCC(C)(C)C2)cc1 |
